According to ChEMBL document CHEMBL4513216, “Probing the Open Global Health Chemical Diversity Library for Multistage-Active Starting Points for Next-Generation Antimalarials” (ACS Infect Dis, 2020):

test: Toxicity liver stage against HepG2, at 10uM; assay type: cell-based; set-up: test concentration 10 uM, cell line HepG2-A16-CD81EGFP; details: human, HepG2-A16-CD81EGFP cells; read-out: INHIBITION
Method in brief: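 Uninfected HepG2-A16-CD81EGFP cells, 3 × 10^3 per well, 1536-well, plated on prespotted compound at 10 μM final, parasite-free screening media added to match infected plates; puromycin 10 μM positive, DMSO 0.5% negative; run in parallel with 48 h PbLuc assay at 37 °C, 5% CO2; viability by CellTiter-Glo luminescence, normalized to controls.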

Structure (SMILES) | cytotoxicity at 10 µM [%]
CCOCCCNC(=O)CCCC(=O)n1nc(C)c2ccccc21 | -1.29
COC(=O)CCNC(=O)c1nc(NS(=O)(=O)c2ccccc2)sc1C | 8.23
CCc1nnc2ccc(N3CCN(S(=O)(=O)c4ccc(Cl)s4)CC3)nn12 | 5.01
Cc1nc(N(C)C)nc(C)c1NS(=O)(=O)c1ccccc1Cl | 4.22
CNC(=O)[C@H]1C[C@@H]2CN(C(=O)c3ccsc3)C[C@@H]2N1S(C)(=O)=O | -2.42
CN1CCc2c(C#N)c(NCCCO)n3cnnc3c2C1 | 8.71
CC(C)OCCCNC(=O)C1CCCN(c2ccc3nncn3n2)C1 (stereo not drawn) | 1.77
CC(C)Cc1noc(C2CCCCN2C(=O)CCc2cnn(C)c2)n1 (stereo not drawn) | 3.6
Cc1nn(C)c2cn(C(C)C(=O)NCc3ccncc3)nc12 (stereo not drawn) | 1.91
CCCNC(=O)c1cc(C(C)C)nc(N2CCCC2)n1 | 8.77
CCn1c(NCc2ccco2)nc2c(C)nn(C)c2c1=O | 2.48
CCSCc1nc(O)c2nnn(C3CCN(Cc4ccco4)CC3)c2n1 | 8.79
Cc1cc(Cc2ccc(F)cc2)cc(C2CCCNC2)n1 (stereo not drawn) | -3.14
Fc1cc(F)cc(CN2CCC(c3cc4ncccc4cn3)CC2)c1 | -1.13
C[C@@H]1CN2C[C@H](O)CC2CN1Cc1ccncc1 (stereo partly drawn) | 0.207
CCc1nnc(Nc2cc(C)nc(C3CCN(c4cnccn4)C3)n2)s1 (stereo not drawn) | 4.24
CC(C)CC(=O)N1CCCC1c1nccnc1Nc1ncccn1 (stereo not drawn) | -13.8
CNc1cc(CNC(=O)c2ccnc(OC)c2)nc(-c2ccncc2)n1 | -7.08
Cc1cc(-c2cnc(N3CCCC3)nc2-c2ccc(C)s2)on1 | -0.279
CN(C)C(=O)C1CN(Cc2ccccc2)CCN(S(C)(=O)=O)C1 (stereo not drawn) | -5.43
O=C(NCc1cccnc1)c1ccc2nccn2c1 | 8.08

Structure (SMILES) | cytotoxicity at 10 µM [%]
O=C(NC1CCCCC1)N1CCCC1c1nnc2n1CCNC2 (stereo not drawn) | 14.4
Cc1ccnc(NC(=O)c2ccc(Cl)o2)c1 | 4.14
CC(C)CNC(=O)c1sccc1-n1cnnn1 | 0.00426
O=S(=O)(NCCCn1cncn1)c1ccc2c(c1)OCCO2 | 5.38
COc1ncc(NCc2ccsc2)cc1C(N)=O | 1.25
CCCn1nnnc1COC(=O)C1COc2ccc(Cl)cc2C1 (stereo not drawn) | -8.68
Cc1n[nH]c(C2CN(C(=O)COCC(F)(F)F)CCO2)n1 (stereo not drawn) | 1.26
CC(CC(=O)N1CCCN(Cc2cscn2)CC1)n1cccc1 (stereo not drawn) | -8.01
COc1ccc(NCC(=O)NCC(=O)N2CCCC2)c(C(F)(F)F)c1 | 6.78
COc1cc(CNC(=O)N2CCCC2c2cc(C)no2)ccn1 (stereo not drawn) | 1.95
O=S(=O)(Cc1cccc(F)c1)NCC(O)Cc1ccccc1 (stereo not drawn) | 9.01
CC(C)(C)c1nnc(CN2CCN(C(=O)CC3CCCCC3)CC2)o1 | 15.3
Cc1cnn(CC2CCCN2CC(=O)N(C)Cc2cnn(C)c2)c1 (stereo not drawn) | 8.92
COCCN(Cc1ccc(F)cc1Cl)C(=O)c1cc(C)n[nH]1 | 0.886
CCc1nccn1C1CCCN(C(=O)c2cncn2-c2ccccc2)C1 (stereo not drawn) | 5.62
COCCCNC(=O)C1CCN(CC2(O)CCC(C)CC2)CC1 (stereo not drawn) | 21.6
Cc1noc(C)c1CNC(=O)C1(NS(C)(=O)=O)CCCCC1 | 6.55
Cc1nc(NC(=O)C(C)S(C)(=O)=O)sc1Cc1ccccc1F (stereo not drawn) | 9.8
Cc1ccc(C(=O)NS(C)(=O)=O)cc1I | 6.22
CCOC(=O)CN1CCC(NC(=O)OC(C)(C)C)CC1 | 0.449
Cc1cc(C(=O)N2CCCS2(=O)=O)c(C)o1 | -11.1

Structure (SMILES) | cytotoxicity at 10 µM [%]
COc1ccc(C(=O)N2Cc3c(Cn4ccnc4)nn(C)c3C2)cc1 | 4.89
CCc1ocnc1C(=O)N1CCC(n2cc(-c3ccsc3)nn2)CC1 | 1.47
CN(CCc1cnn(C)c1)C(=O)C1COc2ccccc2C1 (stereo not drawn) | 1.33
COc1ncc(-c2nccn2-c2ccccc2CN2CCOCC2)cn1 | 3.31
COCc1nc(N(C)C/C=C/c2ccccc2)c2cnn(C)c2n1 | -2.21
COCCn1c(=O)n(Cc2ccc(Cl)s2)c2cc(C(=O)O)ccc21 | -5.54
Cc1ccc(CN2CCC3(C2)C(=O)N(CC(N)=O)c2ccccc23)s1 (stereo not drawn) | 5.37
CCCc1nc(CN(CC)Cc2ccoc2)no1 | -2.52
COC[C@]1(O)CCN(Cc2cnc(N3CCOCC3)nc2)CC1(C)C | 1.4
Cc1nccn1-c1ccccc1CNC(=O)c1cn(CCN)nn1 | 1.58
O=C1NCCCC[C@@H]1NC(=O)C1(N2CCCCC2)Cc2ccccc2C1 | -4.3
CC1=CCN(C(=O)Nc2ccccc2N2CCOC2=O)CC1 | -0.724
CN1CC2(CCN(C(=O)c3ccc(-n4cccn4)cc3Cl)C2)OC1=O (stereo not drawn) | 4.36
CCOc1ccc(CC(=O)N2C[C@H](C3CC3)[C@@H](N)C2)cc1 | -7.76
O=C(O)c1ccc(CC2CCN(S(=O)(=O)N3CCOCC3)C2)cc1 (stereo not drawn) | 1.62
COC[C@]1(O)CCN(c2cc(N3CCOCC3)ncn2)CC1(C)C | -3.81
CCc1noc(-c2cccc(NC(=O)C(C)(C)C)c2)n1 | -4.15
CN1CCC(C)(CN(C)Cc2ccc(CCC(C)(C)O)cc2)C1 (stereo not drawn) | -6.44
O=C(NCc1nncn1C1CCCCC1)C1COc2ccccc2C1 (stereo not drawn) | 3.16
N#Cc1cc2c(nc1SCc1cc(O)nc(O)n1)CCCC2 | -3.94
Cc1noc2ncc(C(=O)N3CCCC(n4ccnc4C)C3)cc12 (stereo not drawn) | -13.4

Structure (SMILES) | cytotoxicity at 10 µM [%]
Cc1noc(Cl)c1CCC(=O)N1CCC(CC(N)=O)CC1 | -0.0707
CCOc1ccc(NC(=O)NCc2csc(NC)n2)cc1C | -3.91
CS(=O)(=O)NCC1CCCN(C(=O)COCc2ccccc2)C1 (stereo not drawn) | -7.59
CC(O)CN1CCC(CNCc2ccccc2OC(F)(F)F)CC1 (stereo not drawn) | -11.6
Cn1cc(CN2CCCN(C(=O)c3cc(Cl)cn3C)CC2)cn1 | -1.63
Cc1c(C(=O)NC(CN2CCCC2=O)c2ccccc2)cnn1C (stereo not drawn) | -8.7
O=C(NCCNc1ncccn1)N(Cc1ccc(F)cc1F)C1CC1 | -2.84
Cc1csc(N2CCN(C(=O)CCc3nccs3)CC2)n1 | -3.68
Cc1nc(COc2ccc(CNCC3CN(C)CCO3)cc2)cs1 (stereo not drawn) | -13.1
Cc1ccc(OCCSC2=NCCN2)cc1 | -2.01
COCC(=O)NC1CC2(CCN(Cc3ccco3)CC2)c2ccccc21 (stereo not drawn) | 5.61
O=C(C1CCC1)N1C[C@@H](c2ccsc2)[C@@H]2CN(C3CCCCC3)CC[C@@H]21 | 1.32
c1ccc(NC[C@@H]2CCC[C@@H]3CN(Cc4cccnc4)C[C@@H]32)nc1 | 2.78
Cn1cc(CN2C[C@@H]3COC[C@]3(C(=O)NCCc3ccccc3)C2)cn1 | 8.86
CCOCC1CC2(CCN(C(=O)c3ccccn3)CC2)CO1 (stereo not drawn) | -3.76
c1cnn(Cc2nnc3n2CCCN(Cc2ccsc2)C3)c1 | -0.714
Cc1ccc(CN2CC[C@H]3[C@@H]2CCC(=O)N3CCN2CCCC2)s1 | 3.01
COCCN1CCCC12CCN(C(=O)CC1CCCC1)CC2 | 5.47
Fc1cnc(N2CCCC3(CN(Cc4cccs4)CCO3)C2)nc1 (stereo not drawn) | 7.37
COc1ccc(C(=O)N2C[C@@H]3CC[C@H]2CN(C)C3)cc1Cl | 5.79
